The source made the active and inactive calls. The calls are words filed in the database; no cut-off is given here.
Legend:
[1] = test system: Human immunodeficiency virus 1; assay: Antiviral activity against HIV1 WITO4160.33 infected in human TZM-b1 cells assessed as inhibition of viral infection after 2 days postinfection by luciferase reporter gene assay; assay type: functional, organism-based; settings: Human immunodeficiency virus 1, WITO4160.33, TZM-b1, 48 h
Method in brief: (§1)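 Single-round infection of TZM-bl cells with 200 TCID50 of virus in the presence of varying compound concentrations, top concentration 15 µM. After 2 days, medium was removed and Bright-Glo reagent added to read luminescence. IC50 is the concentration giving 50% reduction in luciferase RLU relative to virus-control wells.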

[2] = test system: Human immunodeficiency virus 1; assay: Antiviral activity against HIV1 Du123.6 infected in human TZM-b1 cells assessed as inhibition of viral infection after 2 days postinfection by luciferase reporter gene assay; assay type: functional, organism-based; settings: Human immunodeficiency virus 1, Du123.6, TZM-b1, 48 h; method in brief: as §1
[3] = test system: Human immunodeficiency virus 1; assay: Antiviral activity against HIV1 Du151.2 infected in human TZM-b1 cells assessed as inhibition of viral infection after 2 days postinfection by luciferase reporter gene assay; assay type: functional, organism-based; settings: Human immunodeficiency virus 1, Du151.2, TZM-b1, 48 h; method in brief: as §1
[4] = test system: Human immunodeficiency virus 1; assay: Antiviral activity against HIV1 Du422.1 infected in human TZM-b1 cells assessed as inhibition of viral infection after 2 days postinfection by luciferase reporter gene assay; assay type: functional, organism-based; settings: Human immunodeficiency virus 1, Du422.1, TZM-b1, 48 h; method in brief: as §1
[5] = test system: Human immunodeficiency virus 1; assay: Antiviral activity against HIV1 ZM197M.PB7 infected in human TZM-b1 cells assessed as inhibition of viral infection after 2 days postinfection by luciferase reporter gene assay; assay type: functional, organism-based; settings: Human immunodeficiency virus 1, ZM197M.PB7, TZM-b1, 48 h; method in brief: as §1
[6] = test system: Human immunodeficiency virus 1; assay: Antiviral activity against HIV1 ZM214M.PL15 infected in human TZM-b1 cells assessed as inhibition of viral infection after 2 days postinfection by luciferase reporter gene assay; assay type: functional, organism-based; settings: Human immunodeficiency virus 1, ZM214M.PL15, TZM-b1, 48 h; method in brief: as §1
[7] = test system: Human immunodeficiency virus 1; assay: Antiviral activity against HIV1 ZM55F.PB28a infected in human TZM-b1 cells assessed as inhibition of viral infection after 2 days postinfection by luciferase reporter gene assay; assay type: functional, organism-based; settings: Human immunodeficiency virus 1, ZM55F.PB28a, TZM-b1, 48 h; method in brief: as §1
[8] = test system: Human immunodeficiency virus 1; assay: Antiviral activity against HIV1 ZM109F.PB4 infected in human TZM-b1 cells assessed as inhibition of viral infection after 2 days postinfection by luciferase reporter gene assay; assay type: functional, organism-based; settings: Human immunodeficiency virus 1, ZM109F.PB4, TZM-b1, 48 h; method in brief: as §1
[9] = test system: Human immunodeficiency virus 1; assay: Antiviral activity against HIV1 CAP.2.00.G3 infected in human TZM-b1 cells assessed as inhibition of viral infection after 2 days postinfection by luciferase reporter gene assay; assay type: functional, organism-based; settings: Human immunodeficiency virus 1, CAP.2.00.G3, TZM-b1, 48 h; method in brief: as §1
[10] = test system: Human immunodeficiency virus 1; assay: Antiviral activity against HIV1 CAP244.2.00.D3 infected in human TZM-b1 cells assessed as inhibition of viral infection after 2 days postinfection by luciferase reporter gene assay; assay type: functional, organism-based; settings: Human immunodeficiency virus 1, CAP244.2.00.D3, TZM-b1, 48 h; method in brief: as §1
[11] = Cytotoxicity against human TZM-bl cells at 15 uM after 2 days by trypan blue exclusion assay; assay type: cell-based; settings: 48 h
[12] = Cytotoxicity against human TZM-bl cells after 2 days by trypan blue exclusion assay; assay type: cell-based; settings: 48 h
[13] = Ratio of inhibition of HIV1 […] envelope glycoprotein 120-mediated membrane fusion to inhibition of HIV1 (isolate YU2) envelope glycoprotein 120-mediated membrane fusion
[14] = test system: Human immunodeficiency virus 1; assay: Inhibition of V3-speciifc monoclonal antibody 447-52D binding to HIV1 3B gp120 by ELISA-based competitive binding assay
[15] = test system: Human immunodeficiency virus 1; assay: Inhibition of V3-speciifc monoclonal antibody 39F binding to HIV1 3B gp120 by ELISA-based competitive binding assay
[16] = test system: Human immunodeficiency virus 1; assay: Inhibition of V3-speciifc monoclonal antibody 447-52 binding to HIV1 Ba-L gp120 by ELISA-based competitive binding assay
[17] = test system: Human immunodeficiency virus 1; assay: Inhibition of V3-speciifc monoclonal antibody […] binding to HIV1 Ba-L gp120 by ELISA-based competitive binding assay
[18] = test system: HOS; assay: Inhibition of HIV1 3B gp120/CD4 complex binding to CCR5 expressing HOS cells at […] after 1 hr by competitive binding assay; assay type: cell-based; settings: Human immunodeficiency virus 1
Method in brief: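 HOS.CCR5 cells were plated on poly-D-lysine and held overnight at 37°C. Soluble CD4 (4.5 nM) was premixed 1:1 with gp120 (Ba-L or IIIB) for 15 min at room temperature. The complex was added to cells with compound at 5 µg/ml for 1 h at 37°C. Bound gp120 was detected with FITC anti-gp120 (1 h), washed three times in PBS, and read by fluorescence at 490/520 nm.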

[19] = test system: Human immunodeficiency virus 1; assay: Antiviral activity against HIV1 QH0515.1 infected in human TZM-b1 cells assessed as inhibition of viral infection after 2 days postinfection by luciferase reporter gene assay; assay type: functional, organism-based; settings: Human immunodeficiency virus 1, QH0515.1, TZM-b1, 48 h; method in brief: as §1
[20] = test system: Human immunodeficiency virus 1; assay: Antiviral activity against HIV1 SS1196.1 infected in human TZM-b1 cells assessed as inhibition of viral infection after 2 days postinfection by luciferase reporter gene assay; assay type: functional, organism-based; settings: Human immunodeficiency virus 1, SS1196.1, TZM-b1, 48 h; method in brief: as §1
[21] = test system: Human immunodeficiency virus 1; assay: Antiviral activity against HIV1 TRO.11 infected in human TZM-b1 cells assessed as inhibition of viral infection after 2 days postinfection by luciferase reporter gene assay; assay type: functional, organism-based; settings: Human immunodeficiency virus 1, TRO.11, TZM-b1, 48 h; method in brief: as §1
[22] = test system: Human immunodeficiency virus 1; assay: Antiviral activity against HIV1 RHPA4259.7 infected in human TZM-b1 cells assessed as inhibition of viral infection after 2 days postinfection by luciferase reporter gene assay; assay type: functional, organism-based; settings: Human immunodeficiency virus 1, RHPA4259.7, TZM-b1, 48 h; method in brief: as §1
[23] = test system: Human immunodeficiency virus 1; assay: Antiviral activity against HIV1 REJO4541.67 infected in human TZM-b1 cells assessed as inhibition of viral infection after 2 days postinfection by luciferase reporter gene assay; assay type: functional, organism-based; settings: Human immunodeficiency virus 1, REJO4541.67, TZM-b1, 48 h; method in brief: as §1
[24] = test system: Human immunodeficiency virus 1; assay: Antiviral activity against HIV1 Q23.71 infected in human TZM-b1 cells assessed as inhibition of viral infection after 2 days postinfection by luciferase reporter gene assay; assay type: functional, organism-based; settings: Human immunodeficiency virus 1, Q23.71, TZM-b1, 48 h; method in brief: as §1
[25] = test system: Human immunodeficiency virus 1; assay: Antiviral activity against HIV1 Q168.a2 infected in human TZM-b1 cells assessed as inhibition of viral infection after 2 days postinfection by luciferase reporter gene assay; assay type: functional, organism-based; settings: Human immunodeficiency virus 1, Q168.a2, TZM-b1, 48 h; method in brief: as §1
[26] = test system: Human immunodeficiency virus 1; assay: Antiviral activity against HIV1 Q461.e2 infected in human TZM-b1 cells assessed as inhibition of viral infection after 2 days postinfection by luciferase reporter gene assay; assay type: functional, organism-based; settings: Human immunodeficiency virus 1, Q461.e2, TZM-b1, 48 h; method in brief: as §1
[27] = test system: Human immunodeficiency virus 1; assay: Antiviral activity against HIV1 Q769.d22 infected in human TZM-b1 cells assessed as inhibition of viral infection after 2 days postinfection by luciferase reporter gene assay; assay type: functional, organism-based; settings: Human immunodeficiency virus 1, Q769.d22, TZM-b1, 48 h; method in brief: as §1
[28] = test system: Human immunodeficiency virus 1; assay: Antiviral activity against HIV1 Q259.d2.17 infected in human TZM-b1 cells assessed as inhibition of viral infection after 2 days postinfection by luciferase reporter gene assay; assay type: functional, organism-based; settings: Human immunodeficiency virus 1, Q259.d2.17, TZM-b1, 48 h; method in brief: as §1
[29] = test system: Human immunodeficiency virus 1; assay: Antiviral activity against HIV1 Q842.d12 infected in human TZM-b1 cells assessed as inhibition of viral infection after 2 days postinfection by luciferase reporter gene assay; assay type: functional, organism-based; settings: Human immunodeficiency virus 1, Q842.d12, TZM-b1, 48 h; method in brief: as §1
[30] = test system: Human immunodeficiency virus 1; assay: Antiviral activity against HIV1 NL4-3 infected in human TZM-b1 cells assessed as inhibition of viral infection after 2 days postinfection by luciferase reporter gene assay; assay type: functional, organism-based; settings: Human immunodeficiency virus 1, NL4-3, TZM-b1, 48 h; method in brief: as §1
[31] = test system: Human immunodeficiency virus 1; assay: Antiviral activity against HIV1 HXB2 infected in human TZM-b1 cells assessed as inhibition of viral infection after 2 days postinfection by luciferase reporter gene assay; assay type: functional, organism-based; settings: Human immunodeficiency virus 1, HXB2, TZM-b1, 48 h; method in brief: as §1
[32] = test system: Human immunodeficiency virus 1; assay: Antiviral activity against HIV1 5768.4 infected in human TZM-b1 cells assessed as inhibition of viral infection after 2 days postinfection by luciferase reporter gene assay; assay type: functional, organism-based; settings: Human immunodeficiency virus 1, 5768.4, TZM-b1, 48 h; method in brief: as §1
[33] = test system: Human immunodeficiency virus 1; assay: Antiviral activity against HIV1 6535.3 infected in human TZM-b1 cells assessed as inhibition of viral infection after 2 days postinfection by luciferase reporter gene assay; assay type: functional, organism-based; settings: Human immunodeficiency virus 1, 6535.3, TZM-b1, 48 h; method in brief: as §1
[34] = test system: HOS; assay: Inhibition of HIV1 Ba-L gp120/CD4 complex binding to CCR5 expressing HOS cells at 5 µg/ml after 1 hr by competitive binding assay; settings: Human immunodeficiency virus 1
[35] = target: Envelope glycoprotein gp160 (Human immunodeficiency virus type 1 group M subtype B (isolate YU-2)(HIV-1)) (UniProt P35961); assay: Inhibition of HIV1 (isolate YU2) envelope glycoprotein 120-mediated membrane fusion between virus-transfected african green monkey COS cells and human TZM-bl cells by luciferase-based cell-cell fusion assay in presence of IC9564; settings: Human immunodeficiency virus type 1 (isolate YU2)
Envelope glycoprotein gp160 (Human immunodeficiency virus type 1 group M subtype B (isolate YU-2)(HIV-1)), sequence (P35961 whole entry, the tested form may be a part): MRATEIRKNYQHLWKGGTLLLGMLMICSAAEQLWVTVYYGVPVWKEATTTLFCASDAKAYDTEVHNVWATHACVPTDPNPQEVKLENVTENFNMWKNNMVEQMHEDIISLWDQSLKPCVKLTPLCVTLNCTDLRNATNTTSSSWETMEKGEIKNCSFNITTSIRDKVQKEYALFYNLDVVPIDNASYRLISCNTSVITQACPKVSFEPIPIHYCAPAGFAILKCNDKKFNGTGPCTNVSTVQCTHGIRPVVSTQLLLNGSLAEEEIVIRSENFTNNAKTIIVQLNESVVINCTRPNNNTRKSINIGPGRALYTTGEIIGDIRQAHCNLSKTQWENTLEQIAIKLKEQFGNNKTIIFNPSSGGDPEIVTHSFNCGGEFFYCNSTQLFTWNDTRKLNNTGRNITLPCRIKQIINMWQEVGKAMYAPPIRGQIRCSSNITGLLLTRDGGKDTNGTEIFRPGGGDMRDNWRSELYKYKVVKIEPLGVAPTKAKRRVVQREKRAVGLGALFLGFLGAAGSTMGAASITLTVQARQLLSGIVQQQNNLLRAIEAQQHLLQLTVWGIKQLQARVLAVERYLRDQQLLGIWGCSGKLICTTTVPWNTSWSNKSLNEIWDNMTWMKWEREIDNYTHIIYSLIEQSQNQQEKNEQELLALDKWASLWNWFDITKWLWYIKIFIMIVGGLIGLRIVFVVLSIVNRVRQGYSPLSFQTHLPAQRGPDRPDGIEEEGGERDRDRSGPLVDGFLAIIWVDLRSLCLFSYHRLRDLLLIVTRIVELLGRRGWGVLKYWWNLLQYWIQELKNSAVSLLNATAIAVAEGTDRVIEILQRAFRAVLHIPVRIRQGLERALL

Molecule | IC50 [2] | IC50 [3] | IC50 [4] | IC50 [5] | IC50 [6] | IC50 [7] | IC50 [8] | IC50 [9] | IC50 [10] | Activity [11] | IC50 [12] | IC50 [19] | IC50 [20] | IC50 [21] | IC50 [22] | IC50 [23] | IC50 [24] | IC50 [25] | IC50 [26] | IC50 [27] | other results
C=C(C)[C@@H]1CC[C@]2(C(=O)NCCCCCCCC(=O)N[C@@H](CC(C)C)[C@H](O)CC(=O)O)CC[C@]3(C)[C@H](CC[C@@H]4[C@@]5(C)CC[C@H](O)C(C)(C)[C@@H]5CC[C@]43C)[C@@H]12 | 0.09 µM | 0.81 µM | 0.65 µM | 0.09 µM | 0.07 µM | 0.75 µM | 0.81 µM | 0.08 µM | 1.21 µM | Non-toxic | > 50 µM | 1.26 µM | 0.21 µM | 0.75 µM | 0.82 µM | 1.07 µM | 1.61 µM | 0.62 µM | 0.31 µM | 4.07 µM | IC50 [1]: 0.39 µM; Ratio [13]: 30; inhibition [14]: Dose-dependent effect; inhibition [15]: Dose-dependent effect; inhibition [16]: Active; inhibition [17]: inactive; inhibition [18]: Active; IC50 [28]: 0.25 µM; IC50 [29]: 0.81 µM; IC50 [30]: 0.1 µM; IC50 [31]: 0.08 µM; IC50 [32]: 0.67 µM; IC50 [33]: 7.3 µM; inhibition [34]: Active
enfuvirtide | 0.33 µM | 0.45 µM | 0.56 µM | 2.23 µM | 2.67 µM | 0.71 µM | 0.09 µM | 2.23 µM | 1.83 µM | Non-toxic | > 50 µM | 2.23 µM | 1.02 µM | 1.67 µM | 0.76 µM | 1.11 µM | 0.91 µM | 0.78 µM | 1.74 µM | 2.23 µM | IC50 [28]: 1.01 µM; IC50 [29]: 2.45 µM; IC50 [30]: 1.91 µM; IC50 [32]: 1.45 µM
Cc1ccc(-c2ccc3c(c2)C=C(C(=O)Nc2ccc(C[N+](C)(C)C4CCOCC4)cc2)CCC3)cc1 |  |  |  |  |  |  |  |  |  |  |  |  |  |  |  |  |  |  |  |  | Activity [35]: 0.053 ng/mL
C=C(C)[C@@H]1CC[C@]2(C(=O)NCCCCCCCNC(C)=O)CC[C@]3(C)[C@H](CC[C@@H]4[C@@]5(C)CC[C@H](O)C(C)(C)[C@@H]5CC[C@]43C)[C@@H]12 | 0.08 µM | 0.19 µM | 0.17 µM | 0.09 µM | 0.048 µM | 0.34 µM | 0.4 µM | 0.14 µM | 0.4 µM | Non-toxic | > 50 µM | 1.05 µM | 0.22 µM | 0.79 µM | 0.64 µM | 0.85 µM | 0.45 µM | 0.31 µM | 0.38 µM | 3.7 µM | IC50 [1]: 0.14 µM; IC50 [28]: 0.28 µM; IC50 [29]: 0.39 µM; IC50 [30]: 0.11 µM; IC50 [31]: 0.07 µM; IC50 [32]: 0.45 µM; IC50 [33]: 1.03 µM

From ChEMBL document CHEMBL1152462, “Betulinic acid derivatives that target gp120 and inhibit multiple genetic subtypes of human immunodeficiency virus type 1” (Antimicrob Agents Chemother, 2008)
